Experimental data taken from ChEMBL document CHEMBL1122603, “2-Acetylpyridine thiosemicarbazones. 9. Derivatives of 2-acetylpyridine 1-oxide as potential antimalarial agents” (1984).
In brackets after ≈: the same amount, converted by molar mass.

Columns and labels:
[1] = system: Plasmodium falciparum; test: In vitro antimalarial potency against chloroquine-sensitive, pyrimethamine-resistant Plasmodium falciparum CAMP; assay type: functional; conditions: read-out: ID50 (the source's name)
Procedure, shortened: (§1)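 Semiautomated culture assay on P. falciparum. Stocks were 1 mg/mL in 1:1 DMSO/EtOH, diluted in culture medium as seven 2-fold steps over a 64-fold range, with chloroquine and mefloquine as plate controls. Plates ran 24 h at 37 °C under 5% O2/5% CO2/90% N2, then [G-3H]hypoxanthine was added for 18 h more. Harvested incorporation was read by scintillation counting as the viability index.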

[2] = system: Plasmodium falciparum; test: In vitro antimalarial potency against multidrug-resistant Plasmodium falciparum Vietnam Smith strain; assay type: functional; conditions: read-out: ID50 (the source's name); procedure, shortened: as §1
[3] = system: Mus musculus; test: In vivo antimalarial activity against Plasmodium berghei in the mice (Mus musculus) at 320 mg/kg dosage; assay type: functional
Procedure, shortened: (§2)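 Mortality-based mouse test against the drug-sensitive P. berghei strain KBG 173, run at the Leo Rane Laboratory. Groups of five mice per dose level were scored for cures and for toxic deaths.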

[4] = system: Plasmodium berghei; test: Increase in mean survival time in Plasmodium berghei inoculated mice (Mus musculus) following 40 mg/kg administration; assay type: functional
[5] = system: Mus musculus; test: In vivo antimalarial activity against Plasmodium berghei in the mice (Mus musculus) at 640 mg/kg dosage; C=cure; assay type: functional, organism-based; parameters: dose 640 mg/kg; procedure, shortened: as §2
[6] = system: Mus musculus; test: In vivo antimalarial activity against Plasmodium berghei in the mice (Mus musculus) at 80 mg/kg dosage; assay type: functional; procedure, shortened: as §2
[7] = system: Plasmodium berghei; test: Increase in mean survival time in Plasmodium berghei inoculated mice (Mus musculus) following 160 mg/kg administration; assay type: functional
[8] = system: Mus musculus; test: In vivo antimalarial activity against Plasmodium berghei in the mice (Mus musculus) at 20 mg/kg dosage; assay type: functional; procedure, shortened: as §2
[9] = system: Mus musculus; test: In vivo antimalarial activity against Plasmodium berghei in the mice (Mus musculus) at 320 mg/kg dosage; C=cure; assay type: functional, organism-based; parameters: dose 320 mg/kg; procedure, shortened: as §2
[10] = system: Mus musculus; test: In vivo antimalarial activity against Plasmodium berghei in the mice (Mus musculus) at 640 mg/kg dosage; assay type: functional; procedure, shortened: as §2
[11] = system: Mus musculus; test: In vivo antimalarial activity against Plasmodium berghei in the mice (Mus musculus) at 160 mg/kg dosage; assay type: functional; procedure, shortened: as §2
[12] = system: Mus musculus; test: In vivo antimalarial activity against Plasmodium berghei in the mice (Mus musculus) at 320 mg/kg dosage; T= Toxicity; assay type: functional, organism-based; parameters: dose 320 mg/kg; procedure, shortened: as §2
[13] = system: Mus musculus; test: In vivo antimalarial activity against Plasmodium berghei in the mice (Mus musculus) at 40 mg/kg dosage; assay type: functional; procedure, shortened: as §2
[14] = system: Mus musculus; test: In vivo antimalarial activity against Plasmodium berghei in the mice (Mus musculus) at 160 mg/kg dosage; C=cure; assay type: functional, organism-based; parameters: dose 160 mg/kg; procedure, shortened: as §2
[15] = system: Mus musculus; test: In vivo antimalarial activity against Plasmodium berghei in the mice (Mus musculus) at 640 mg/kg dosage; T= Toxicity; assay type: functional, organism-based; parameters: dose 640 mg/kg; procedure, shortened: as §2
[16] = system: Mus musculus; test: In vivo antimalarial activity against Plasmodium berghei in the mice (Mus musculus) at 80 mg/kg dosage; C=cure; assay type: functional, organism-based; parameters: dose 80 mg/kg; procedure, shortened: as §2

| Compound | IC50 [1] | IC50 [2] | increase in mean survival time [3] | increase in mean survival time [4] | cures (mice cured) [5] | increase in mean survival time [6] | increase in mean survival time [7] | increase in mean survival time [10] | further results |
| --- | --- | --- | --- | --- | --- | --- | --- | --- | --- |
| C/C(=N\N=C(/S)N1CC2CCC(CC2)C1)c1cccc[n+]1[O-] | 0.086 µg/mL (≈ 0.27 µM) | 0.083 µg/mL (≈ 0.261 µM) | 4.9 days | -0.7 days | Cures | 0.1 days | 1.1 days |  |  |
| CC(N/N=C(\S)N1CC2CCC(CC2)C1)c1cccc[n+]1[O-] (stereo not drawn) |  |  | 2.5 days | -0.3 days | Cures | 0.7 days | 0.9 days |  | increase in mean survival time [8]: -0.1 days |
| C/C(=N\N=C(/S)N1CCCCC1)c1cccc[n+]1[O-] |  |  |  | 3.5 days | Cures | 1.3 days | 6.3 days |  | cure outcome [9]: Cures |
| C/C(=N\N=C(/S)N1CCCCCC1)c1cccc[n+]1[O-] |  |  | 4.9 days | 0.9 days |  | 0.7 days | 3.1 days | 7.1 days |  |
| C/C(=N\N=C(/S)N1CC(C)OC(C)C1)c1cccc[n+]1[O-] (stereo not drawn) | 0.041 µg/mL (≈ 0.133 µM) | 0.046 µg/mL (≈ 0.149 µM) |  | 4.9 days | Cures | 6.1 days | 6.1 days |  |  |
| C/C(=N\N=C(/S)N1CCSCC1)c1cccc[n+]1[O-] | 0.044 µg/mL (≈ 0.148 µM) |  |  | 0.1 days |  |  | 0.9 days | 1.5 days |  |
| CC(N/N=C(\S)N1CCN(c2ccccn2)CC1)c1cccc[n+]1[O-] (stereo not drawn) |  |  |  |  |  |  | 0.2 days | 3.4 days |  |
| C/C(=N\N=C(/S)N1CCCC(C)C1)c1cccc[n+]1[O-] (stereo not drawn) | 0.039 µg/mL (≈ 0.133 µM) | 0.051 µg/mL (≈ 0.174 µM) | 1.4 days | 1.5 days | Cures | 1.6 days | 4.7 days |  |  |
| C/C(=N\N=C(/S)N(C)C)c1cccc[n+]1[O-] | 0.054 µg/mL (≈ 0.227 µM) | 0.078 µg/mL (≈ 0.327 µM) |  |  |  | 0.7 days |  | 6.9 days | increase in mean survival time [11]: 4.2 days; increase in mean survival time [12]: Toxic; increase in mean survival time [13]: 2.3 days |
| C/C(=N\N=C(/S)N1CCN(c2ccccc2)CC1)c1cccc[n+]1[O-] | 0.062 µg/mL (≈ 0.174 µM) |  | 9.1 days | 0.1 days |  | 1.7 days | 3.5 days | 8.3 days |  |
| C/C(=N\N=C(/S)N1CCC(C)CC1)c1cccc[n+]1[O-] | 0.074 µg/mL (≈ 0.253 µM) | 0.073 µg/mL (≈ 0.25 µM) | 4.2 days | 0.6 days | Cures | 2.2 days | 2.3 days |  |  |
| C/C(=N\N=C(/S)N1CCCCC1C)c1cccc[n+]1[O-] (stereo not drawn) | 0.077 µg/mL (≈ 0.263 µM) | 0.08 µg/mL (≈ 0.274 µM) |  | 2.3 days | Cures | 3.3 days |  |  | cure outcome [9]: Cures; increase in mean survival time [14]: Cures |
| 3-Aza-bicyclo[3.2.2]nonane-3-carbothioic acid [1-(1-oxy-pyridin-2-yl)-ethylidene]-hydrazide; compound with copper(I) chloride |  |  |  | -0.3 days |  |  | 1.4 days | 2.4 days |  |
| CC(N/N=C(\S)N1CCCCC1)c1cccc[n+]1[O-] (stereo not drawn) |  |  |  | 0.2 days |  |  | 0.2 days | 1.8 days |  |
| C/C(=N\N=C(/S)N1CCN(c2ccccn2)CC1)c1cccc[n+]1[O-] |  |  |  | 0.5 days | Cures | 0.3 days | 1.9 days |  | cure outcome [9]: Cures |
| CC(N/N=C(\S)N1CCCC1)c1cccc[n+]1[O-] (stereo not drawn) |  |  |  | 0.8 days |  |  | 0 days | 1.6 days |  |
| C/C(=N\N=C(/S)N1CCCC1)c1cccc[n+]1[O-] | 0.048 µg/mL (≈ 0.182 µM) | 0.044 µg/mL (≈ 0.166 µM) |  | 0.9 days |  | 1.1 days | 1.5 days | 5.9 days | cure outcome [9]: Cures |
| C/C(=N\N=C(/S)N1CCN(C=O)CC1)c1cccc[n+]1[O-] |  |  |  | -0.3 days |  |  | 0.3 days |  | increase in mean survival time [15]: Toxic |
| CCOC(=O)N1CCN(/C(S)=N/NC(C)c2cccc[n+]2[O-])CC1 (stereo not drawn) |  |  | 8 days |  |  | 6 days | 6.6 days | 9 days | increase in mean survival time ([4]; 40 mg/kg): 1.2 days |
| CC(N/N=C(\S)N1CCCCCC1)c1cccc[n+]1[O-] (stereo not drawn) |  |  | 1.6 days | -0.2 days |  | 0.4 days | 0.8 days | 3.5 days |  |
| CCOC(=O)N1CCN(/C(S)=N/N=C(\C)c2cccc[n+]2[O-])CC1 |  |  |  | 4.7 days |  |  |  |  | increase in mean survival time [12]: Toxic; increase in mean survival time [15]: Toxic; increase in mean survival time [16]: Cures; increase in mean survival time [14]: Cures |
